From ChEMBL document CHEMBL2177084, “Discovery of salermide-related sirtuin inhibitors: binding mode studies and antiproliferative effects in cancer cells including cancer stem cells” (J Med Chem, 2012) come the findings set out here.

Activity calls are given as the source filed them. The calls are words filed in the database; no cut-off is given here.

Experiment [1] has as its system U-937. In words: Induction of apoptosis in human U937 cells at 50 uM after 45 hrs by flow cytometry. In kind it is functional, cell-based. Put shortly:
(§1)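 Apoptosis was taken as the pre-G1 peak after propidium iodide staining in hypotonic citrate/Triton buffer (30 min, dark) and flow cytometry. Triplicate experiments.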
On the technique in general: In flow cytometry, cells or beads pass a laser one at a time.

In experiment [2] the test system is U-937. In words: Induction of apoptosis in human U937 cells at 5 uM after 45 hrs by flow cytometry. In kind it is functional, cell-based. A digest of the protocol:
as §1

The nature of experiment [3]: Cytotoxicity against human 30PT cells at 50 uM after 72 hrs by celltiter-glo luminescent assay. In kind it is functional. A digest of the protocol:
(§2)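 Patient-derived CSC spheroids were dissociated, plated at 2000–3000 viable cells, and held 24 h at 37 °C in 5% CO2. They were then treated 72 h with eight 1:3 serial dilutions (0.023–50 μM), with 0.1% DMSO as control, in triplicate. Viability was read by CellTiter-Glo luminescence relative to DMSO, and CC50 was obtained by 4-parameter logistic fit (mean of three experiments).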
(In general: In ATP-based viability assays light output follows the ATP content of the culture.)

Experiment [4] can be described thus: Cytotoxicity against human 30P cells at 50 uM after 72 hrs by celltiter-glo luminescent assay. In kind it is functional. Put shortly:
as §2

Experiment [5] is described as follows: (§3) Cytotoxicity against human CRC 1.1 cells at 50 uM after 72 hrs by celltiter-glo luminescent assay. In kind it is functional. Put shortly: as §2
Experiment [6] is described as follows: Cytotoxicity against human CRO cells at 50 uM after 72 hrs by celltiter-glo luminescent assay. In kind it is functional. Put shortly:
as §2

The test system of experiment [7] is MOLT-4. In words: Antiproliferative activity against human MOLT4 cells at 100 uM by MTT assay. In kind it is functional, cell-based. The following applies: TDE = time-dependent effect. A digest of the protocol: (§4)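 Cells exposed to compound for 24, 48 and 72 h; growth inhibition read by MTT and expressed as percentage antiproliferative activity.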
On the technique in general: Formazan colour is commonly taken as a measure of viable cells.

The subject of experiment [8] is MOLT-4. Description: Antiproliferative activity against human MOLT4 cells at 100 uM after 24 to 72 hrs by MTT assay. In kind it is functional, cell-based. Put shortly:
as §4

Experiment [9] has as its system MOLT-4. In words: Antiproliferative activity against human MOLT4 cells at 25 uM after 24 to 72 hrs by MTT assay. In kind it is functional, cell-based. A digest of the protocol: as §4
Experiment [10] is described as follows: Cytotoxicity against human 30PT cells after 72 hrs by celltiter-glo luminescent assay. In kind it is functional. A digest of the protocol: as §2
Experiment [11] can be described thus: Cytotoxicity against human 30P cells after 72 hrs by celltiter-glo luminescent assay. In kind it is functional. A digest of the protocol: as §2
Experiment [12] in a line: Cytotoxicity against human CRC 1.1 cells after 72 hrs by celltiter-glo luminescent assay. In kind it is functional. Put shortly: as §2
Experiment [13] in a line: Cytotoxicity against human CRO cells after 72 hrs by celltiter-glo luminescent assay. In kind it is functional. A digest of the protocol:
as §2

The test system of experiment [14] is MDA-MB-231. Description: Antiproliferative activity against human MDA-MB-231 cells at 50 uM after 24 to 72 hrs by MTT assay. In kind it is functional, cell-based. A digest of the protocol: as §4
In experiment [15] the test system is RKO. Description: Antiproliferative activity against human RKO cells at 50 uM after 24 to 72 hrs by MTT assay. In kind it is functional, cell-based. Put shortly: as §4
For experiment [16], the system named is MOLT-4. In words: Antiproliferative activity against human MOLT4 cells at 50 uM after 24 to 72 hrs by MTT assay. In kind it is functional, cell-based. A digest of the protocol:
as §4

In experiment [17] the test system is RKO. Description: Antiproliferative activity against human RKO cells at 25 uM after 24 to 72 hrs by MTT assay. In kind it is functional, cell-based. Put shortly: as §4
Experiment [18] has as its system MDA-MB-231. In words: Antiproliferative activity against human MDA-MB-231 cells at 25 uM after 24 to 72 hrs by MTT assay. In kind it is functional, cell-based. Put shortly: as §4
Experiment [19] concerns U-937. In words: Induction of apoptosis in human U937 cells after 45 hrs by flow cytometry. In kind it is functional. Further details: concentration or dose not given beside the values. Put shortly:
as §1

The test system of experiment [20] is U-937. Description: Cell cycle arrest in human U937 cells assessed as accumulation at G1 phase at 25 uM after 40 hrs by flow cytometry. In kind it is functional, cell-based.
Experiment [21] has as its system U-937. In words: Granulocytic differentiation in human U937 cells assessed as increase of CD11c cells at 25 uM after 40 hrs by FACS analysis relative to control. In kind it is functional. Put shortly:
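U937 cells treated 40 h at 25 μM, then stained with PE-conjugated anti-CD11c (PE mouse IgG1 as isotype control) for 30 min at 4 °C in the dark. Cells were washed in PBS and taken up in PBS with 0.25 μg/mL propidium iodide. Differentiation = CD11c-positive cells minus PI-positive dead cells, by FACS.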

Experiment [22] has as its system U-937. In words: Cell cycle arrest in human U937 cells at 25 uM after 40 hrs by flow cytometry. In kind it is functional, cell-based.
The target in experiment [23] is T1, NAD-dependent protein deacetylase sirtuin-2 (Homo sapiens, UniProt Q8IXJ6).
T1 sequence (Q8IXJ6 whole entry): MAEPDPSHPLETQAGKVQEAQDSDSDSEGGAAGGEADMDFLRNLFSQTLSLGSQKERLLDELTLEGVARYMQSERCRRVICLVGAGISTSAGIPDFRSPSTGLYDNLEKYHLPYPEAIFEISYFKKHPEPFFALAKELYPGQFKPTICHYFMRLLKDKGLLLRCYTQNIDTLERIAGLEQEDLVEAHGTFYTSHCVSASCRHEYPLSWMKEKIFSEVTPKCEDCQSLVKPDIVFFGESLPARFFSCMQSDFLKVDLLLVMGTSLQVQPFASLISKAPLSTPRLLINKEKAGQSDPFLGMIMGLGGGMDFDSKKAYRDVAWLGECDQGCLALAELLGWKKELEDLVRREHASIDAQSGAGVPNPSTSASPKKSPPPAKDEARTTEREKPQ
Description: Inhibition of human SIRT2 expressed in Escherichia coli using Gln-Pro-Lys-Lys(Ac) as substrate after 1 hr by Fluor de Lys fluorescence based assay. A digest of the protocol: (§5)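 Recombinant full-length human sirtuin expressed in E. coli was incubated 1 h at 37 °C with p53-derived AMC-conjugated acetyl-peptide (SIRT1: Arg-His-Lys-Lys(Ac); SIRT2: Gln-Pro-Lys-Lys(Ac); […]) and NAD+ ([…]). The reaction was stopped and developed with developer containing 2 mM nicotinamide, and fluorescence read at ex 360/em 460 nm. Compound fluorescence was subtracted using an enzyme-free counter assay. Triplicate.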

Experiment [24] concerns the target T2, NAD-dependent protein deacetylase sirtuin-1 (Homo sapiens, UniProt Q96EB6).
T2 sequence (Q96EB6 whole entry): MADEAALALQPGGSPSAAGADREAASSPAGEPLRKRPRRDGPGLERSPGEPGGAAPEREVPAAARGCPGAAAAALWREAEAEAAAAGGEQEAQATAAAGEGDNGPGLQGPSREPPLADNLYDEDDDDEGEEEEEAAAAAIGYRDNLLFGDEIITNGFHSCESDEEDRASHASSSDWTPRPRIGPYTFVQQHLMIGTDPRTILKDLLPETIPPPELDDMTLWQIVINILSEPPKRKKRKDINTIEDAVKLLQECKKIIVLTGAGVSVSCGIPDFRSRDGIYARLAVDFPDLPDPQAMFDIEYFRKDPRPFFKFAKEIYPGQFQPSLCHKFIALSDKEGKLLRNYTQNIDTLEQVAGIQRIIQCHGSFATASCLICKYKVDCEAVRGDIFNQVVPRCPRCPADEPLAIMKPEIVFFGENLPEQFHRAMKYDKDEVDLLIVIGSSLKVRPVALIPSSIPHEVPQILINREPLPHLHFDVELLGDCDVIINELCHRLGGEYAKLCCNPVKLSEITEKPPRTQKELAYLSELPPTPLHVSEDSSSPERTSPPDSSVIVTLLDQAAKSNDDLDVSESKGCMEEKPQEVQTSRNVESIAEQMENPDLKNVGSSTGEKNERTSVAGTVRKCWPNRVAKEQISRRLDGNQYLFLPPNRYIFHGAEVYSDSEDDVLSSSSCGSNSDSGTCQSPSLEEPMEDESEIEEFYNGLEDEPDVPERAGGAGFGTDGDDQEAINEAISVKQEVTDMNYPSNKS
Description: Inhibition of human N-terminal GST-tagged SIRT1 expressed in Escherichia coli using Arg-His- Lys-Lys(Ac) as substrate after 1 hr by Fluor de Lys fluorescence based assay. A digest of the protocol: as §5

The species named for another experiment is Homo sapiens. Described as §3. In kind it is functional. A digest of the protocol:
as §2

The mark [25] stands for this setting: in the assay text read “after 40 hrs” for “after 45 hrs”.
The mark [26] stands for this setting: in the assay text read “40 hrs” for “45 hrs”.

As usually defined, the inhibition is the percentage by which the read-out fell short of the control. With `CC(C[S+]([O-])c1ccccc1/N=C/c1c(O)ccc2ccccc12)c1ccccc1` (stereo not given), the result in the experiment with U-937 [1], with MOLT-4 [8] and with MOLT-4 [9] was Active. For the same molecule, in the experiment on U-937 [2], the outcome was inactive. Also, the inhibition at 50 µM in experiment [3] stood at 39%; in experiment [4] it was 42%; in experiment [5] it was 46%; in [6], 33%. Further, in the experiment with MOLT-4 [7], the Activity result was “tde”.
By CC50 is commonly meant the concentration giving 50% cytotoxicity. As for `CC(C(=O)Nc1cccc(/N=C/c2c(O)ccc3ccccc23)c1)c1ccccc1` (stereo not given) [SALERMIDE], the outcome with U-937 [1], in the experiment on MOLT-4 [8], with MDA-MB-231 [14], in the experiment with RKO [15], with MOLT-4 [16] and in the experiment with RKO [17] was Active. Also, the result in the experiment on MDA-MB-231 [18], with MOLT-4 [9] and with U-937 [20] was Active. The result with U-937 [2] was inactive. Further, the CC50 in experiment [10] was determined as 36.5 µM; in experiment [11] it was 41 µM; in experiment [12], 9.7 µM; in experiment [13], 6.7 µM. Besides, the Activity entry was “tde” with MOLT-4 [7] and 70% with U-937 [19] (setting [25]).
Regarding `N#C/C(=C\c1ccc(-c2cc(Cl)ccc2Cl)o1)C(=O)Nc1cccc2ncccc12`, the inhibition at 50 µM in experiment [5] and in experiment [6] was 50% each time. For the same molecule, the CC50 in experiment [10] was 9.6 µM. Moreover, the outcome with U-937 [21], in the experiment with U-937 [19] (setting [26]) and with U-937 [22] was inactive.
As usually defined, the IC50 is the concentration that inhibits the measured activity by half. With `CC(CS(=O)(=O)c1ccccc1/N=C/c1c(O)ccc2ccccc12)c1ccccc1` (stereo not given), the outcome in the experiment with U-937 [1] and in the experiment on MOLT-4 [9] was Active. For the same molecule, the outcome in the experiment with U-937 [2] was inactive. Further, half-maximal inhibition in [23] (IC50) required 24.2 µM. Moreover, the half-maximal cytotoxic concentration (CC50) is 15.3 µM in [10], 17.4 µM in [11], 19.5 µM in experiment [12] and 15.7 µM in [13].
On to `CC(C[S+]([O-])c1cccc(/N=C/c2c(O)ccc3ccccc23)c1)c1ccccc1` (stereo not given), for which the outcome with U-937 [1], with MOLT-4 [8] and in the experiment on MOLT-4 [9] was Active. Also, in the experiment with U-937 [2], the outcome was inactive. In [24], this molecule came in with a half-maximal inhibitory concentration (IC50) of 40.3 µM. Also, the results for the CC50 in [11] and in experiment [12] were 35 µM and 23.4 µM, respectively.
In the case of `CC(C(=O)Nc1ccc(/N=C/c2c(O)ccc3ccccc23)cc1)c1ccccc1` (stereo not given), the outcome with U-937 [1], in the experiment on MOLT-4 [8] and with U-937 [20] was Active. The outcome with U-937 [2] was inactive. Half-maximal inhibition in experiment [24] (IC50) was put at 40.9 µM. The Activity result is “tde” with MOLT-4 [7] and 70% in the experiment on U-937 [19] (setting [25]).
For `NC(=O)C1CCCc2c1[nH]c1ccc(Cl)cc21` (stereo not given), the values for the inhibition at 50 µM in experiment [3], in experiment [4] and in experiment [6] were 20%, 10% and 20%, respectively. Besides, the inhibition entry in the experiment listed under Homo sapiens is “inactive”. The outcome in the experiment with U-937 [21], in the experiment on U-937 [19] (setting [26]) and in the experiment on U-937 [22] was inactive.
